What was measured:
SiHa [1] = assay: Cytotoxicity against human SiHa cells after 4 hrs under strict hypoxic condition; format: functional, cell-based; details: Homo sapiens, SiHa, 4 h
HT-29 [2] = assay: Drug metabolism in human HT-29 cells assessed as amount of drug metabolized for one log of cell kill at their CT10 concentration for 1 hr; format: ADME, cell-based; details: ht-29, 1 h
Method in brief: (§1)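 Stirred single-cell suspensions of anoxic HT29 cells are exposed for 3 h at a drug concentration giving roughly one log kill by 1 h. Clonogenic survival is followed, and extracellular drug is monitored by HPLC. Concentration-time data are fitted for the apparent first-order metabolic rate constant k_met, scaled to MCL cell density. CT₁₀ and M₁₀ (drug metabolized at 10% survival) are interpolated from the fitted PK/PD model.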

HT-29 [3] = assay: Cytotoxicity against human HT-29 cells assessed as AUC-time curve providing 10% surviving fraction by clonogenic assay; format: functional
SiHa [4] = assay: Hypoxic cytotoxicity ratio, ratio of aerobic IC50 to anoxic IC50 for human SiHa cells; format: functional
HT-29 [5] = assay: Metabolic stability in human HT-29 multicellular layer assessed as apparent first-order rate constant under anoxic condition; format: ADME, cell-based; method in brief: as §1
[6] = Solubility at 22 degC in culture medium in presence of 5% fetal calf serum; format: physicochemical
Method in brief: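 Solubility of the HCl salts is determined in culture medium containing 5% fetal calf serum at 22 °C.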

HT-29 [7] = assay: Cytotoxicity against human HT-29 cells after 4 hrs under strict hypoxic condition; format: functional, cell-based; details: Homo sapiens, HT-29, 4 h
HT-29 [8] = assay: Hypoxic cytotoxicity ratio, ratio of aerobic IC50 to anoxic IC50 for human HT-29 cells; format: functional
HT-29 [9] = assay: Drug diffusion coefficient in human HT-29 multicellular layer under 95% oxygen by liquid scintillation counting; format: ADME, cell-based
Method in brief: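 Tissue diffusion coefficient D measured in HT29 multicellular layers held under 95% O₂ to suppress bioreductive metabolism. Reported as ×10⁻⁷ cm²s⁻¹.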

[10] = culture medium with 5% fetal calf serum, read-out: solubility

Row | solubility ([6]; serum) [mM] | SMILES | IC50 (SiHa [1]) [µM] | Activity (HT-29 [2]) [µM] | Activity (HT-29 [3]) [µM·h] | Ratio IC50 (SiHa [4]) | Activity (HT-29 [5]) [min⁻¹] | solubility [6, 10] [mM] | IC50 (HT-29 [7]) [µM] | Ratio IC50 (HT-29 [8]) | Activity (HT-29 [2]; 1 h) [µM] | D (HT-29 [9]) [cm²/s]
1 | – | CCN(CC)CCNc1n[n+]([O-])c2cc3c(cc2[n+]1[O-])CCC3 | 1.1 | 4521 | 36.3 | 133 | 1.08 | 48 | 4.1 | 61 | – | –
2 | – | Nc1n[n+]([O-])c2cc3c(cc2[n+]1[O-])CCC3 | 8.3 | 7735 | 106 | 31 | 0.47 | 3 | 15.2 | 27 | – | –
3 | – | CN(C)CCNc1n[n+]([O-])c2c3c(ccc2[n+]1[O-])CCCC3 | 1 | 4223 | 19.5 | 64 | 1.78 | 47 | 3.4 | 18 | – | –
4 | – | [O-][n+]1nc(NCCCN2CCOCC2)[n+]([O-])c2cc3c(cc21)CCO3 | 29 | 2155 | 82.1 | 14 | 0.23 | 46 | 49 | 6 | – | –
5 | – | CN(C)CCNc1n[n+]([O-])c2c3c(ccc2[n+]1[O-])OCCC3 | 0.7 | 3124 | 46.1 | 66 | 0.59 | 47 | 4.1 | 14 | – | –
6 | – | [O-][n+]1nc(CCCN2CCOCC2)[n+]([O-])c2cc3c(cc21)CC(CO)C3 (stereo not drawn) | 1.8 | 2533 | 24.4 | 206 | 0.9 | 48 | 2.4 | 121 | – | –
7 | – | [O-][n+]1nc(NCCCN2CCOCC2)[n+]([O-])c2ccc3c(c21)CCC3 | 13.9 | 4108 | 176.4 | 33 | 0.2 | 46 | 38 | 24 | – | –
8 | – | CCNc1n[n+]([O-])c2cc3c(cc2[n+]1[O-])CC(N(C)C)C3 (stereo not drawn) | – | – | – | – | – | 46 | – | – | – | –
9 | – | [O-][n+]1nc(NCCCN2CCOCC2)[n+]([O-])c2cc3c(cc21)CCC3 | 8.8 | 1715 | 76.2 | 44 | 0.19 | 48 | 21.4 | 20 | – | –
10 | – | CCc1n[n+]([O-])c2cc3c(cc2[n+]1[O-])CC(CCO)C3 (stereo not drawn) | 2.9 | 2641 | 41.3 | 86 | 0.54 | 2 | 7.7 | 102 | – | –
11 | – | CN(C)CCNc1n[n+]([O-])c2cc3c(cc2[n+]1[O-])OCC3 | 1.9 | 3000 | 43.3 | 128 | 0.6 | 49 | 5.2 | 46 | – | –
12 | – | [O-][n+]1nc(NCCCN2CCOCC2)[n+]([O-])c2cc3c(cc21)OCC3 | 3.4 | 2660 | 116 | 28 | 0.2 | > 49 | 22 | 8 | – | –
13 | – | Nc1n[n+]([O-])c2cc3c(cc2[n+]1[O-])OCC3 | 23 | – | – | – | – | 0.1 | 117 | 4 | – | –
14 | – | [O-][n+]1nc(NCCCN2CCOCC2)[n+]([O-])c2cc3c(cc21)CCCC3 | 2.6 | 3294 | 41.6 | 54 | 0.69 | 49 | 6.3 | 25 | – | –
15 | – | CCN(CC)CCNc1n[n+]([O-])c2c3c(ccc2[n+]1[O-])CCC3 | 0.9 | 3806 | 35.1 | 64 | 0.97 | > 49 | 4.2 | 17 | – | –
16 | – | CCc1n[n+]([O-])c2cc3c(cc2[n+]1[O-])CC(CN1CCOCC1)C3 (stereo not drawn) | 2.4 | 1544 | 24.1 | 62 | 0.54 | 43 | 4.8 | 31 | – | –
17 | – | CCNc1n[n+]([O-])c2cc3c(cc2[n+]1[O-])CN(C)CC3 | 1.1 | – | – | 100 | – | > 47 | 2.6 | 59 | – | –

Row | solubility ([6]; serum) [mM] | SMILES | IC50 (SiHa [1]) [µM] | Activity (HT-29 [2]) [µM] | Activity (HT-29 [3]) [µM·h] | Ratio IC50 (SiHa [4]) | Activity (HT-29 [5]) [min⁻¹] | solubility [6, 10] [mM] | IC50 (HT-29 [7]) [µM] | Ratio IC50 (HT-29 [8]) | Activity (HT-29 [2]; 1 h) [µM] | D (HT-29 [9]) [cm²/s]
18 | – | CCN1Cc2cc3c(cc2C1)[n+]([O-])c(N)n[n+]3[O-] | 0.8 | 2022 | 8.1 | 80 | 2.2 | 6 | 1.5 | – | – | –
19 | – | CC1Cc2cc3c(cc2C1)[n+]([O-])c(CCCN1CCOCC1)n[n+]3[O-] (stereo not drawn) | – | 2059 | – | – | 0.96 | 36 | – | – | – | –
20 | > 50 | CN(C)CCNc1n[n+]([O-])c2cc3c(cc2[n+]1[O-])OCO3 | – | – | – | – | 0.87 | – | – | – | 4310 | –
21 | – | CC1Cc2cc3c(cc2C1)[n+]([O-])c(NCCCN1CCOCC1)n[n+]3[O-] (stereo not drawn) | 8.4 | 1903 | 122.9 | 50 | 0.13 | > 49 | 19 | 25 | – | –
22 | – | Nc1n[n+]([O-])c2ccccc2[n+]1[O-] [TIRAPAZAMINE] | – | 1698 | 24.3 | – | – | – | – | – | – | 4.04e-07
23 | – | COc1ccc2c(c1)[n+]([O-])c(NCCN(C)C)n[n+]2[O-] | – | 1635 | 26.1 | – | 0.54 | – | – | 89 | – | 2.3e-07
24 | – | CN(C)CCNc1n[n+]([O-])c2cc3c(cc2[n+]1[O-])CCCCC3 | 1.2 | 5404 | 30.6 | 88 | 1.52 | > 53 | 5.2 | 54 | – | –
25 | – | CCc1n[n+]([O-])c2cc3c(cc2[n+]1[O-])CC(CO)C3 (stereo not drawn) | 6.5 | 2096 | 49.7 | 48 | 0.47 | 5 | 17 | 45 | – | –
26 | – | CC1Cc2cc3c(cc2C1)[n+]([O-])c(NCCN(C)C)n[n+]3[O-] (stereo not drawn) | 1.4 | 3057 | 23 | 97 | 1.49 | > 49 | 3.5 | 54 | – | –
27 | – | CCc1n[n+]([O-])c2cc3c(cc2[n+]1[O-])CN(C)CC3 | 3.1 | – | – | 6 | – | > 47 | 13.1 | 2 | – | –
28 | – | [O-][n+]1nc(NCCN2CCCCC2)[n+]([O-])c2ccc3c(c21)CCC3 | 1 | 5022 | 27.2 | 51 | 1.6 | 36 | 4.9 | 53 | – | –
29 | – | [O-][n+]1nc(CCCN2CCOCC2)[n+]([O-])c2cc3c(cc21)CCO3 | 5.1 | 986 | 27.6 | 43 | 0.31 | 51 | 8.9 | 25 | – | –
30 | – | CCN(CC)CCNc1n[n+]([O-])c2cc3c(cc2[n+]1[O-])OCC3 | 3.4 | 1718 | 58 | 122 | 0.26 | 47 | 10 | 113 | – | –
31 | – | CC1Cc2cc3c(cc2C1)[n+]([O-])c(CCCO)n[n+]3[O-] (stereo not drawn) | 8 | 2394 | 85.3 | 104 | 0.24 | 10 | 13 | 80 | – | –
32 | – | CCc1n[n+]([O-])c2cc3c(cc2[n+]1[O-])CC(CCN1CCOCC1)C3 (stereo not drawn) | 1.3 | 984 | 15.8 | 84 | 0.54 | > 51 | 3.6 | 36 | – | –
33 | – | CCCN(CCC)CCNc1n[n+]([O-])c2c3c(ccc2[n+]1[O-])CCC3 | 3.3 | 5626 | 66.3 | 23 | 0.73 | 40 | 12.4 | 7 | – | –

Reference: ChEMBL document CHEMBL1142527, “Tricyclic [1,2,4]triazine 1,4-dioxides as hypoxia selective cytotoxins” (J Med Chem, 2008)
